From ChEMBL document CHEMBL4261518, “Side chain-functionalized aniline-derived ursolic acid derivatives as multidrug resistance reversers that block the nuclear factor-kappa B (NF-κB) pathway and cell proliferation” (Medchemcomm, 2017)
pIC50: −log10 of the molar value.

What was measured:
[1] = Resistant factor, ratio of IC50 for human NCI-H460/DOX cells to IC50 for human NCI-H460 cells; assay type: functional
MGC-803 = assay: Cytotoxicity against human MGC803 cells after 48 hrs by MTT assay; assay type: functional, cell-based; details: MGC-803, 48 h
Procedure, shortened: (§1)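 Cells grown overnight in DMEM + 10% FBS at 37 °C under 5% CO2, then given a range of compound concentrations for 48 h. MTT added for about 4 h, medium replaced by DMSO, absorbance read at 570/630 nm. IC50 reported as mean ± SD of five independent experiments.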

NCI-H460 [2] = assay: Cytotoxicity against human NCI-H460 cells harboring pNF-kB-Luc assessed as reduction in cell viability after 7 hrs by MTT assay relative to control; set-up: concentration or dose not given beside the values; details: nci-h460, 7 h
L02 = assay: Cytotoxicity against human HL7702 cells after 48 hrs by MTT assay; assay type: cell-based; details: L02, 48 h; procedure, shortened: as §1
[3] = Resistant factor, ratio of IC50 for human HepG2/DOX cells to IC50 for human HepG2 cells; assay type: functional
[4] = Cytotoxicity against human HepG2/DOX cells after 48 hrs by MTT assay; assay type: functional, cell-based; procedure, shortened: as §1
[5] = Cytotoxicity against human SPCA2 cells after 48 hrs by MTT assay; assay type: functional, cell-based; details: SPCA2, 48 h; procedure, shortened: as §1
A549 = assay: Cytotoxicity against human A549 cells after 48 hrs by MTT assay; assay type: functional, cell-based; details: A549, 48 h; procedure, shortened: as §1
T-24 = assay: Cytotoxicity against human T24 cells after 48 hrs by MTT assay; assay type: functional, cell-based; details: T-24, 48 h; procedure, shortened: as §1
HepG2 = assay: Cytotoxicity against human HepG2 cells after 48 hrs by MTT assay; assay type: functional, cell-based; details: HepG2, 48 h; procedure, shortened: as §1
[6] = Inhibition of TNFalpha-induced NF-kB (unknown origin) activation expressed in human NCI-H460 cells after 7 hrs by luciferase reporter gene assay; assay type: cell-based; details: NCI-H460, 7 h
Procedure, shortened: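 NCI-H460 cells transiently co-transfected with pNF-κB-Luc reporter and pSV-β-galactosidase internal control by lipofectamine. Medium changed after 6 h, then 6 h further culture. TNF-α (15 ng ml–1) plus compound given together for 7 h. Luciferase ratio to TNF-α-only cells, corrected for non-TNF background and viability. IC50 from sigmoidal variable-slope fit.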

[7] = Cytotoxicity against human NCI-H460/DOX cells after 48 hrs by MTT assay; assay type: functional, cell-based; details: NCI-H460, 48 h; procedure, shortened: as §1
NCI-H460 [8] = assay: Cytotoxicity against human NCI-H460 cells after 48 hrs by MTT assay; assay type: functional, cell-based; details: NCI-H460, 48 h; procedure, shortened: as §1

Compound | pIC50 [6] | Ratio IC50 [1] | pIC50 (MGC-803) | Activity (NCI-H460 [2]) [%] | pIC50 (L02) | Ratio IC50 [3] | pIC50 [4] | pIC50 [5] | pIC50 (A549) | pIC50 (T-24) | pIC50 (HepG2) | pIC50 [7] | pIC50 (NCI-H460 [8])
Cc1ccc(NC(=O)[C@]23CC[C@@H](C)[C@H](C)[C@H]2C2=CC[C@@H]4[C@@]5(C)CCC(=O)C(C)(C)[C@@H]5CC[C@@]4(C)[C@]2(C)CC3)cc1 | 5.27 | 1.76 | 4.73 | < 5 | < 4.30 | 1.62 | 4.55 | 4.76 | 4.75 | 4.70 | 4.75 | 4.68 | 4.92
C[C@H]1[C@H](C)CC[C@]2(C(=O)NCCN(C)C)CC[C@]3(C)C(=CC[C@@H]4[C@@]5(C)CCC(=O)C(C)(C)[C@@H]5CC[C@]43C)[C@H]12 | 6.03 | 1.56 | 5.13 | < 5 | < 4.30 | 1.26 | 4.94 | 5.16 | 5.22 | 5.20 | 5.04 | 5.17 | 5.36
CC(=O)O[C@H]1CC[C@]2(C)[C@H]3CC=C4[C@@H]5[C@@H](C)[C@H](C)CC[C@]5(C(=O)Nc5ccccc5)CC[C@@]4(C)[C@]3(C)CC[C@H]2C1(C)C | 5.63 | 1.52 | 4.83 | < 5 | < 4.30 | 2.17 | 4.56 | 4.93 | 4.89 | 4.88 | 4.90 | 4.76 | 4.94

The next lines start with results.

pIC50 [6] | Compound | Ratio IC50 [1] | pIC50 (MGC-803) | Activity (NCI-H460 [2]) [%] | pIC50 (L02) | Ratio IC50 [3] | pIC50 [4] | pIC50 [5] | pIC50 (A549) | pIC50 (T-24) | pIC50 (HepG2) | pIC50 [7] | pIC50 (NCI-H460 [8])
5.32 | CC(=O)O[C@H]1CC[C@]2(C)[C@H]3CC=C4[C@@H]5[C@@H](C)[C@H](C)CC[C@]5(C(=O)Nc5ccc(C)c(C)c5)CC[C@@]4(C)[C@]3(C)CC[C@H]2C1(C)C | 1.81 | 4.82 | < 5 | < 4.30 | 1.51 | 4.58 | 4.91 | 4.91 | 4.78 | 4.76 | 4.72 | 4.98
5.15 | C[C@H]1[C@H](C)CC[C@]2(C(=O)Nc3ccccc3)CC[C@]3(C)C(=CC[C@@H]4[C@@]5(C)CCC(=O)C(C)(C)[C@@H]5CC[C@]43C)[C@H]12 | 1.99 | 4.82 | < 5 | < 4.30 | 2.02 | 4.44 | 4.87 | 4.79 | 4.87 | 4.74 | 4.59 | 4.89
5.09 | Cc1ccc(NC(=O)COC(=O)[C@]23CC[C@@H](C)[C@H](C)[C@H]2C2=CC[C@@H]4[C@@]5(C)CCC(=O)C(C)(C)[C@@H]5CC[C@@]4(C)[C@]2(C)CC3)cc1 | 2.18 | 4.78 | < 5 | < 4.30 | 1.98 | 4.40 | 4.81 | 4.88 | 4.80 | 4.70 | 4.62 | 4.96
5.65 | CC(=O)O[C@H]1CC[C@]2(C)[C@H]3CC=C4[C@@H]5[C@@H](C)[C@H](C)CC[C@]5(C(=O)Nc5ccc(C)cc5)CC[C@@]4(C)[C@]3(C)CC[C@H]2C1(C)C | 1.4 | 4.87 | < 5 | < 4.30 | 1.63 | 4.69 | 4.95 | 4.99 | 4.98 | 4.90 | 4.87 | 5.02
